According to ChEMBL document CHEMBL3616462, “Synthesis and antiviral activity of maleopimaric and quinopimaric acids' derivatives” (Bioorg Med Chem, 2015):

Key:
[1] = Selectivity index, ratio of CC50 for Influenza A virus (A/California/07/2009(H1N1)) infected MDCK cells to EC50 for antiviral activity against Influenza A virus H1N1 (A/California/07/2009(H1N1)) infected in MDCK cells; assay type: toxicity, cell-based; settings: dog; read-out: Ratio CC50/EC50
[2] = Antiviral activity against Influenza A virus (A/Brisbane/10/2007(H3N2)) infected in MDCK cells; assay type: functional, cell-based
[3] = Cytotoxicity against Influenza A virus (A/Brisbane/10/2007(H3N2)) infected MDCK cells; assay type: cell-based, Canis lupus familiaris; settings: dog
[4] = Cytotoxicity against Influenza B virus (B/Florida/4/2006) infected MDCK cells; assay type: cell-based, Canis lupus familiaris; settings: dog
[5] = Selectivity index, ratio of CC50 for HPV11 infected PHK cells epithelial raft cultures by standard AACF screening assay to EC50 for HPV11 infected in PHK cells epithelial raft cultures by standard AACF screening assay
human papillomavirus 11 = assay: Antiviral activity against HPV11 infected in PHK cells epithelial raft cultures by standard AACF screening assay; assay type: functional, organism-based; settings: human papillomavirus 11, PHK
[6] = Cytotoxicity against HPV11 infected PHK cells epithelial raft cultures by standard AACF screening assay; assay type: cell-based; settings: human
Hepatitis C virus = assay: Antiviral activity against HCV infected in human Huh7ET cells assessed as reduction in HCV RNA-derived luciferase activity at 20 uM by luciferase reporter gene assay; assay type: functional, Hepacivirus hominis; settings: Huh-7
Method in brief: (§1)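 HCV RNA replicon assay in Huh7 ET cells. Compounds were added in triplicate at a single concentration of 20 µM. Antiviral activity was read as HCV RNA-derived luciferase signal, expressed as % of control. Toxicity was read as β-actin RNA, % of control. SI = toxicity/antiviral activity. Interferon-α (2 IU/mL) was the positive control.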

Hepatitis B virus = assay: Antiviral activity against HBV infected in human HepG2(2.2.15) cells; assay type: functional, organism-based
Method in brief: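 Primary anti-HBV screen in confluent 2.2.15 cells, run alongside a toxicity assay in the same cells. Compounds were supplied as DMSO solutions.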

[7] = Cytotoxicity against Adenovirus Chicago 65089 infected human A549 cells; assay type: cell-based; settings: A549 cells infected with Adenovirus Chicago 65089
Method in brief: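 Respiratory-virus panel screen on A-549 cells, with compounds supplied as DMSO solutions. CC50 is the cell inhibitory concentration at the 50% endpoint, in µM.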

unidentified adenovirus = assay: Antiviral activity against Adenovirus Chicago 65089 infected in human A549 cells; assay type: functional, organism-based; settings: Chicago 65089, A549
[8] = Selectivity index, ratio of CC50 for Influenza B virus (B/Florida/4/2006) infected MDCK cells to EC50 for antiviral activity against Influenza B virus (B/Florida/4/2006) in MDCK cells; assay type: toxicity, cell-based; settings: dog; read-out: Ratio CC50/EC50
rhinovirus A2 = assay: Antiviral activity against human rhinovirus 2 infected in MDCK cells; assay type: functional, organism-based; settings: Rhinovirus A
[9] = Antiviral activity against SARS coronavirus Urbani infected in African green monkey Vero 76 cells; assay type: functional, cell-based; settings: Severe acute respiratory syndrome-related coronavirus
[10] = Selectivity index, ratio of CC50 for Influenza A virus (A/Viet Nam/1203/2004(H5N1)) infected MDCK cells to EC50 for antiviral activity against Influenza A virus (A/Viet Nam/1203/2004(H5N1)) infected in MDCK cells; assay type: toxicity, cell-based; settings: dog; read-out: Ratio CC50/EC50
[11] = Selectivity index, ratio of toxicity against human Huh7ET cells assessed as reduction in beta-actin RNA levels at 20 uM to antiviral activity against HCV infected in human Huh7ET cells assessed as reduction in HCV RNA-derived luciferase activity at 20 uM by luciferase reporter gene assay; assay type: cell-based, Huh-7; settings: read-out: Selectivity Index; method in brief: as §1
[12] = Selectivity index, ratio of CC50 for Influenza A virus (A/Brisbane/10/2007(H3N2)) infected MDCK cells to EC50 for antiviral activity against Influenza A virus (A/Brisbane/10/2007(H3N2)); assay type: toxicity, cell-based; settings: dog; read-out: Ratio CC50/EC50
[13] = Cytotoxicity against SARS coronavirus Urbani infected African green monkey Vero 76 cells; assay type: cell-based; settings: chlorocebus sabaeus, Vero 76 cells infected with SARS coronavirus Urbani
[14] = Cytotoxicity against human rhinovirus 2 infected MDCK cells; assay type: cell-based, Canis lupus familiaris; settings: dog, MDCK cells infected with human rhinovirus 2
[15] = Selectivity index, ratio of CC50 for Adenovirus Chicago 65089 infected human A549 cells to EC50 for antiviral activity against Adenovirus Chicago 65089 infected in human A549 cells; assay type: toxicity, cell-based; settings: A549 cells infected with Adenovirus Chicago 65089, read-out: Ratio CC50/EC50
Influenza B virus = assay: Antiviral activity against Influenza B virus (B/Florida/4/2006) in MDCK cells; assay type: functional, cell-based; settings: B/Florida/4/2006, MDCK
[16] = Selectivity index, ratio of CC50 for human rhinovirus 2 infected MDCK cells to EC50 for antiviral activity against human rhinovirus 2 infected in MDCK cells; assay type: toxicity, cell-based; settings: dog, MDCK cells infected with human rhinovirus 2; read-out: Ratio CC50/EC50
[17] = Cytotoxicity against Influenza A virus (A/Viet Nam/1203/2004(H5N1)) infected MDCK cells; assay type: cell-based, Canis lupus familiaris; settings: dog
[18] = Toxicity against human Huh7ET cells assessed as reduction in beta-actin RNA levels at 20 uM; assay type: cell-based, Huh-7; settings: values are per cent of control; for response, % of control at 20 µM: Huh7ET cells
Method in brief: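 HCV RNA replicon assay in Huh7 ET cells. Compounds were added in triplicate at a single concentration of 20 µM. Cytotoxicity was read as β-actin RNA as % of control, alongside HCV RNA-derived luciferase activity. Interferon-α (2 IU/mL) was the positive control.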

[19] = Cytotoxicity against HBV infected human HepG2(2.2.15) cells; assay type: cell-based; settings: HBV infected HepG2(2.2.15) cells
Method in brief: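 Toxicity was measured on confluent 2.2.15 cells alongside the primary anti-HBV assay. CC50 is given in µM.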

[20] = Cytotoxicity against Influenza A virus (A/California/07/2009(H1N1)) infected MDCK cells; assay type: cell-based, Canis lupus familiaris; settings: dog
[21] = Antiviral activity against Influenza A virus (A/California/07/2009(H1N1)) infected in MDCK cells; assay type: functional, cell-based
[22] = Antiviral activity against Influenza A virus (A/Viet Nam/1203/2004(H5N1)) infected in MDCK cells; assay type: functional, cell-based
[23] = Selectivity index, ratio of CC50 for ARS coronavirus Urbani infected African green monkey Vero 76 cells to EC50 for antiviral activity against ARS coronavirus Urbani infected in African green monkey Vero 76 cells; assay type: toxicity, cell-based; settings: Vero 76 cells infected with SARS coronavirus Urbani, read-out: Ratio CC50/EC50

| SMILES | EC50 [2] | CC50 [4] | EC50 (human papillomavirus 11) | CC50 [6] | inhibition at 20 µM (Hepatitis C virus) | EC50 (Hepatitis B virus) | EC90 (Hepatitis B virus) | CC50 [7] | EC50 (unidentified adenovirus) | selectivity ratio [8] | EC50 (rhinovirus A2) | EC50 [9] | selectivity ratio at 20 µM [11] | CC50 [13] | CC50 [14] | EC50 (Influenza B virus) | CC50 [17] | response, % of control at 20 µM [18] | CC50 [19] | EC50 [22] | further results |
| --- | --- | --- | --- | --- | --- | --- | --- | --- | --- | --- | --- | --- | --- | --- | --- | --- | --- | --- | --- | --- | --- |
| COC(=O)[C@H]1[C@@H](C(=O)OC)C2(C(=O)OC)CC[C@@H]3[C@](C)(CCC[C@@]3(C)C(=O)OC)[C@H]2C[C@H]1C(=O)C(C)C (some centres not stated) | 32 µM | 3.5 µM | > 50 µM | < 50 µM | 0.6% | > 10 µM | > 10 µM | 32 µM | 32 µM | 1.1 | 32 µM | > 30 µM | < 1 | 30 µM | 32 µM | 3.2 µM | 3.3 µM | 88.1% | 189 µM | 3.2 µM | selectivity ratio [1]: 1; CC50 [3]: 33 µM; Ratio CC50/EC50 [5]: 30; selectivity ratio [10]: 1; selectivity ratio [12]: 1; selectivity ratio [15]: 1; selectivity ratio [16]: 1; CC50 [20]: 33 µM; EC50 [21]: 32 µM |
| COC(=O)[C@H](C)NC(=O)[C@]1(C)CCC[C@]2(C)[C@H]3C[C@H]4C(C(C)C)=C[C@]3(CC[C@H]21)[C@@H]1C(=O)CCC(=O)[C@@H]14 |  | 33 µM | < 25 µM | < 25 µM | 60.8% | > 10 µM | > 10 µM | 47 µM | > 47 µM | 1.5 | > 25 µM | 30 µM | > 1 | 32 µM | 25 µM | 22 µM | 33 µM | 54% | 86 µM | 31 µM | Ratio CC50/EC50 [5]: 20; selectivity ratio [23]: 1.1; selectivity ratio [10]: 1.1 |
| COC(=O)[C@]1(C)CCC[C@]2(C)[C@H]3C[C@H]4C(=C(C)C)C5O[C@@]6(O)CCC(=O)[C@H]4[C@@H]6[C@@]53CC[C@H]21 |  |  |  |  | 68.4% | > 10 µM | > 10 µM |  |  |  |  |  | > 1 |  |  |  |  |  | 59 µM |  | response, % of control ([18]; huh-7, 20 µM): 151.2% |
| COC(=O)[C@]1(C)CCC[C@]2(C)[C@H]3CC4C(C(C)C)=C[C@]3(CC[C@H]21)[C@@H]1NC(=O)CC[C@H](O)[C@H]41 | > 28 µM | 35 µM | < 50 µM | < 50 µM | 97.3% | > 10 µM | > 10 µM | 29 µM | > 29 µM | 1.5 | > 28 µM | 6.3 µM | > 1 | 32 µM | 28 µM | 24 µM | 28 µM | 102% | 58 µM | > 28 µM | selectivity ratio [1]: 1; CC50 [3]: 28 µM; selectivity ratio [23]: 5.1; CC50 [20]: 33 µM; EC50 [21]: 32 µM |
| COC(=O)[C@]1(C)CCC[C@]2(C)[C@H]3C[C@H]4C(C(C)C)=C[C@]3(CC[C@H]21)[C@@H]1/C(=N/O)CCC2(OCCO2)[C@@H]14 | 3.2 µM | 3.2 µM | > 50 µM | < 50 µM | 97.9% | > 10 µM | > 10 µM | 9.8 µM | > 9.8 µM | 1 | 3.2 µM | > 2.4 µM | < 1 | 2.4 µM | 3.2 µM | 3.2 µM | 3.3 µM | 0.2% | 20 µM | 3.2 µM | CC50 [3]: 3.3 µM; selectivity ratio [10]: 1; selectivity ratio [12]: 1; selectivity ratio [16]: 1; CC50 [20]: 2.9 µM; EC50 [21]: > 2.9 µM |
| COC(=O)[C@]1(C)CCC[C@]2(C)[C@H]3C[C@H]4C(C(C)C)=C[C@]3(CC[C@H]21)[C@H]1[C@@H]4[C@@H](OC(=O)CCC(=O)O)CC[C@@H]1OC(=O)CCC(=O)O |  | 3.4 µM | > 50 µM | < 50 µM | 96.6% | > 10 µM | > 10 µM | 10 µM | > 10 µM | 1.1 | 31 µM | 3.2 µM | < 1 | 3.6 µM | 33 µM | 3.1 µM | 3.2 µM | 6.4% | 21 µM | 3.2 µM | selectivity ratio [23]: 1.1; selectivity ratio [10]: 1; selectivity ratio [16]: 1.1 |
| CC(C)C1=C[C@@]23CC[C@@H]4[C@](C)(CCC[C@@]4(C)C(=O)O)[C@H]2C[C@@H]1[C@H]1C(=O)CCC(=O)[C@H]13 | 32 µM | 34 µM |  |  | 0% | > 10 µM | > 10 µM |  |  | 4 |  |  | < 1 |  |  | 8.6 µM |  | 88% | 62 µM |  | CC50 [3]: 36 µM; selectivity ratio [12]: 1.1 |
